Experimental data taken from PubChem BioAssay.
Records with an inconclusive call do not appear.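 The calls were made as follows, unless noted: active = cell viability at or below a set limit in both duplicate runs, the limit being the all-compound median minus 4 SD (cut at about 23% in these data, passing the limit was not always enough); inconclusive = no clear call, values can overlap the other calls; inactive = the rest.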

How the values were obtained:
[1] = S. cerevisiae growth inhibition in permissive medium (OD615), pilot counter-assay for S. cerevisiae lifespan shortening project, permissive growth control (AID 705;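 active = growth inhibition above 25% in both replicates, a cutoff set 3 SD above the mean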); conditions: OD615, 24 h, at 10 µM, active compounds read high
Method in brief: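 System: Engineered DeaD yeast | Buffer or medium: SC raffinose/galactose permissive medium | Doses: 10 µM single dose, 0.25% DMSO | Times: 24 h exposure, 30 °C | Measured by: OD615 turbidity read | Read-out: Yeast growth inhibition indicated by reduced 24 h OD615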

[2] = S. cerevisiae growth inhibition in restrictive medium, OD615, pilot screen, restrictive growth control, yeast lifespan reduction project (AID 706;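 active = growth inhibition above a set limit, 3 SD over mean compound inhibition, in both replicates, cut at about 43% in these data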;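 also: modified DeaD lifespan yeast strain shifted to restrictive glucose medium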); conditions: OD615, 48 h, at 10 µM, active compounds read high
Method in brief: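 Assay system: engineered S. cerevisiae DeaD strain; Buffer or medium: CSMM-D glucose medium; Dosing: 10 µM compound, 0.25% DMSO; Times: cell pre-growth 4 h, compound exposure 48 h, 30 °C; Detection: absorbance (optical density) measured at 615 nm.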

[3] = doxorubicin toxicity protection in MRP-1 cells – H69AR cells, CellTiter-Glo, duplicate, MRP-1 activator project, pilot screen (AID 807;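 active = viability increase at or above a cutoff of the median across tested compounds plus 3 SD, cut at about 8.5% in these data, passing the limit was not always enough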;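 also: compound pretreatment 18-22 h then 72 h combined with doxorubicin; 0% = doxorubicin alone and 100% = vehicle without doxorubicin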); conditions: H69AR viability with doxorubicin, CellTiter-Glo luminescence; at 10 µM; active compounds read high
[4] = viability of HCT116 without oncogenic beta-catenin – human colon tumor cells, pilot screen (AID 823); conditions: HCT116 beta-catenin knockout viability, CellTiter-Glo, 60 h; at 10 µM; active compounds read low;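 also: 0% = wells killed by 20 µM Hyamine and 100% = untreated DMSO cell wells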
[5] = viability of PTEN-null HCT116 cells – cell-based, HCT116 clonal line, CellTiter-Glo, pilot screen (AID 824;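 active = viability at or below 27.92% in each of two runs, the all-compound median minus 4 SD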;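 also: 0% = 20 µM Hyamine control and 100% = vehicle cell control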); conditions: HCT116 PTEN-deleted viability, 60 h, at 10 µM, active compounds read low
[6] = RAM pathway blockade in budding yeast – dse1pr::URA3 reporter, 5-FOA selection, pilot screen (AID 869;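 active = inhibition over a set limit, the all-compound mean plus 3 SD, in both replicate runs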;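 also: 0% = DMSO wells with no growth and 100% = 10 µM 1-NA-PP1 with full growth; RAM network block rescues cells from 5-FOA so hits raise OD615 growth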); conditions: S. cerevisiae dse1pr::URA3 5-FOA growth, OD615, 2 d; at 10 µM; active compounds read high; strain carries analog-sensitive mutant Cbk1 kinase
[7] = RAM signaling pathway blockade in yeast – S. cerevisiae, Pdr1DBD-CYC8 efflux-inhibited sensitized strain, primary screen (AID 1298;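 active = RAM network inhibition above 8.4% in each of two replicates, 3 SD over the compound average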;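 also: 0% = DMSO untreated cells without growth and 100% = 10 µM 1-NA-PP1 full growth; higher means more yeast growth rescued from 5-FOA killing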); conditions: S. cerevisiae cbk1-as DSE1-URA3 strain, 5-FOA growth OD615, 2 d; at 50 µM; active compounds read high

CCC(=O)c1ccc(N2CCN(C(=O)COc3ccc(F)cc3)CC2)c(F)c1
inactive: growth inhibition [1] -5.39% | growth inhibition [2] -3.45% | viability increase [3] -2.21% | viability [4] 73.7% | viability [5] 82.5% | inhibition [6] 1.71% | RAM network inhibition [7] 5.92%

O=C(O)CCCC(=O)Nc1ccc(Cl)c(Cl)c1
inactive: growth inhibition [1] 4.12% | growth inhibition [2] -2% | viability increase [3] -0.13% | viability [4] 95.4% | viability [5] 98.1% | inhibition [6] 0.165% | RAM network inhibition [7] 1.64%

CC(C)(Oc1ccc(-c2ccco2)cc1)C(=O)O
inactive: growth inhibition [1] -0.405% | growth inhibition [2] 0.705% | viability increase [3] -0.38% | viability [4] 97.8% | viability [5] 96.8% | inhibition [6] 0.31% | RAM network inhibition [7] 1.07%

O=C(Nc1ccccc1)N(CCc1ccncc1)C1CCCCC1
inactive: growth inhibition [1] -7% | growth inhibition [2] -2.46% | viability increase [3] -2.85% | viability [4] 97.4% | viability [5] 98.9% | inhibition [6] 1.18% | RAM network inhibition [7] -0.83%

COc1cccc(C2C(C(=O)c3ccco3)=C(O)C(=O)N2CCCN2CCOCC2)c1OC (configuration not stated)
inactive: growth inhibition [1] -8.82% | growth inhibition [2] -0.75% | viability increase [3] -3.37% | viability [4] 102% | viability [5] 93.5% | inhibition [6] 1.02% | RAM network inhibition [7] 6.98%

COc1ccccc1NC(=O)C1=C(C)NC(=O)NC1c1cccc(OC)c1OC (configuration not stated)
inactive: growth inhibition [1] -3.89% | growth inhibition [2] 2.57% | viability increase [3] -2.1% | viability [4] 104% | viability [5] 94.8% | inhibition [6] 0.545% | RAM network inhibition [7] 3.58%

CCCCNC(=O)c1cc(-c2ccc(OC)c(OC)c2)on1
inactive: growth inhibition [1] 0.455% | growth inhibition [2] 5.25% | viability increase [3] 2.07% | viability [4] 104% | viability [5] 96.9% | inhibition [6] -0.37% | RAM network inhibition [7] -0.26%

CCn1c(=NC(=O)c2ccc(N3C(=O)CCC3=O)cc2)sc2c(OC)ccc(OC)c21
inactive: growth inhibition [1] -5.79% | growth inhibition [2] -11.5% | viability increase [3] -0.73% | viability [4] 97.9% | viability [5] 92.7% | inhibition [6] 1.86% | RAM network inhibition [7] 8.5%

N#Cc1ccccc1N=C1CCCN1Cc1ccccc1
inactive: growth inhibition [1] -3.08% | growth inhibition [2] 9.46% | viability increase [3] 0.25% | viability [4] 88.8% | viability [5] 95.2% | inhibition [6] 0.63% | RAM network inhibition [7] 4.48%

Cc1ccc(C2CC(c3ccc(F)cc3)Nc3nc(N)nn32)cc1 (configuration not stated)
inactive: growth inhibition [1] -3.28% | growth inhibition [2] 5.93% | viability increase [3] -3.44% | viability [4] 99.8% | viability [5] 86.7% | inhibition [6] 0.25% | RAM network inhibition [7] 2.86%

CCN(CC)C(=O)c1cc2c(=O)n3ccccc3nc2s1
inactive: growth inhibition [1] -4.75% | growth inhibition [2] -3.33% | viability increase [3] -3.66% | viability [4] 93.7% | viability [5] 96.2% | inhibition [6] 1.94% | RAM network inhibition [7] 0.68%

Cc1cc(NC(=O)CSCc2nc(-c3cccc(Cl)c3)oc2C)no1
inactive: growth inhibition [1] -12.6% | growth inhibition [2] -5.47% | viability increase [3] 1.25% | viability [4] 94.3% | viability [5] 95.5% | inhibition [6] 1.98% | RAM network inhibition [7] 11.2%

COc1ccc(S(=O)(=O)Cc2ccc(C(=O)N3CCN(c4cc(Cl)ccc4C)CC3)o2)cc1
inactive: growth inhibition [1] -4.16% | growth inhibition [2] -10.7% | viability increase [3] -2.31% | viability [4] 76.8% | viability [5] 67% | inhibition [6] 2.08% | RAM network inhibition [7] 3.33%

CCOC(=O)CN1CC23C=CC(O2)C(C(=O)NCc2ccc(C)cc2)C3C1=O (configuration not stated)
inactive: growth inhibition [1] -6.12% | growth inhibition [2] -3.33% | viability increase [3] -0.1% | viability [4] 99.5% | viability [5] 109% | inhibition [6] 1.29% | RAM network inhibition [7] 1.3%

O=C(CC1(O)C(=O)Nc2ccccc21)c1ccccc1 (configuration not stated)
inactive: growth inhibition [1] 1.47% | growth inhibition [2] -8.37% | viability increase [3] -3.28% | viability [4] 92.2% | viability [5] 96.7% | inhibition [6] 0.055% | RAM network inhibition [7] -1.83%

CCCC(NS(=O)(=O)c1ccc(OC)cc1)C(=O)O (configuration not stated)
inactive: growth inhibition [1] -8.86% | growth inhibition [2] -7.75% | viability increase [3] -1.16% | viability [4] 90.1% | viability [5] 95.4% | inhibition [6] 1.29% | RAM network inhibition [7] 3.19%

Cc1ccc(S(=O)(=O)/N=C(\CN2CCCCC2)N2CCOCC2)cc1
inactive: growth inhibition [1] -11.4% | growth inhibition [2] -13.2% | viability increase [3] -1.32% | viability [4] 101% | viability [5] 95% | inhibition [6] 0.44% | RAM network inhibition [7] 4.62%

Cc1nc(N2CCCCC2)c2sc(=S)n(C)c2n1
inactive: growth inhibition [1] -7.24% | growth inhibition [2] 7.63% | viability increase [3] 1.13% | viability [4] 82.2% | viability [5] 81.9% | inhibition [6] 0.955% | RAM network inhibition [7] 2.15%

CC1(C)CC(=O)C(C=NCCN2CCN(C(=O)CC3CCCC3)CC2)=C(O)C1
inactive: growth inhibition [1] -24.8% | growth inhibition [2] -8.86% | viability increase [3] -1.93% | viability [4] 96.9% | viability [5] 95.2% | inhibition [6] 1.25% | RAM network inhibition [7] 7.49%

Cc1ccccc1-n1nc2c(c1NC(=O)COc1ccc(Cl)cc1)CS(=O)C2 (configuration not stated)
inactive: growth inhibition [1] -5.57% | growth inhibition [2] -3.5% | viability increase [3] 0.22% | viability [4] 98.3% | viability [5] 92.6% | inhibition [6] 1.46% | RAM network inhibition [7] 1.42%

c1cnn(-c2nc(N3CCOCC3)nc(N3CCOCC3)n2)c1
inactive: growth inhibition [1] 0.06% | growth inhibition [2] 7.23% | viability increase [3] -5.18% | viability [4] 67.1% | viability [5] 72.9% | inhibition [6] 1.96% | RAM network inhibition [7] -2.04%

O=C(CCS(=O)(=O)c1cccc2nsnc12)N1CCN(C(=O)c2ccco2)CC1
inactive: growth inhibition [1] -2.63% | growth inhibition [2] -12.5% | viability increase [3] -4.22% | viability [4] 103% | viability [5] 102% | inhibition [6] 0.36% | RAM network inhibition [7] 1.07%

O=C(NCCCN1CCCCC1)C1(S(=O)(=O)c2ccc(Cl)cc2)CC1
inactive: growth inhibition [1] -12.4% | growth inhibition [2] -14% | viability increase [3] -1.07% | viability [4] 103% | viability [5] 97.2% | inhibition [6] 1.6% | RAM network inhibition [7] 2.82%

CC(=O)Nc1nc2n(n1)C(c1ccccc1)C=C(c1ccccc1)N2 (configuration not stated)
inactive: growth inhibition [1] -7.58% | growth inhibition [2] 4.18% | viability increase [3] -2.94% | viability [4] 99.9% | viability [5] 106% | inhibition [6] 1.06% | RAM network inhibition [7] 1.19%

COCc1nc(-c2ccc(-c3ccc(OC)cc3)nc2OC)no1
inactive: growth inhibition [1] 11.9% | growth inhibition [2] 3.28% | viability increase [3] -0.98% | viability [4] 71% | viability [5] 72.2% | inhibition [6] 1% | RAM network inhibition [7] 2.1%

CS(=O)(=O)N1CCN(c2nc(-c3ccc(F)cc3)cs2)CC1
inactive: growth inhibition [1] -4.7% | growth inhibition [2] 1.69% | viability increase [3] -0.68% | viability [4] 90.9% | viability [5] 88.8% | inhibition [6] 2.98% | RAM network inhibition [7] 3.11%

Cn1c(=O)oc2cc(S(=O)(=O)N3CCCC(C(=O)N4CC=C(c5ccccc5)CC4)C3)ccc21 (configuration not stated)
inactive: growth inhibition [1] -10.7% | growth inhibition [2] 8.07% | viability increase [3] -1.04% | viability [4] 80.9% | viability [5] 82.1% | inhibition [6] 1.17% | RAM network inhibition [7] 4.97%

Cc1cc(NCc2ccc3c(c2)OCO3)n2nc(C)nc2n1
inactive: growth inhibition [1] -16.8% | growth inhibition [2] -2% | viability increase [3] -0.9% | viability [4] 94.4% | viability [5] 87.5% | inhibition [6] 0.44% | RAM network inhibition [7] -0.15%

Oc1ccc(-c2nc3cnccn3c2Nc2ccc3c(c2)OCCO3)cc1
inactive: growth inhibition [1] 2% | growth inhibition [2] 6.18% | viability increase [3] -6.18% | viability [4] 83.7% | viability [5] 83.8% | inhibition [6] 1.58% | RAM network inhibition [7] 7.64%

COc1ccc(-n2c(Cn3c(=O)sc4ccccc43)nnc2SCC(=O)N2CCCC2)cc1
inactive: growth inhibition [1] -1.82% | growth inhibition [2] 17.8% | viability increase [3] 0.25% | viability [4] 104% | viability [5] 102% | inhibition [6] 1.5% | RAM network inhibition [7] 3.39%

O=C(O)C1C2C=CC3(CN(Cc4ccco4)C(=O)C13)O2 (configuration not stated)
inactive: growth inhibition [1] -11.7% | growth inhibition [2] 4.86% | viability increase [3] -0.96% | viability [4] 112% | viability [5] 95.6% | inhibition [6] 0.815% | RAM network inhibition [7] -0.52%

O=C(CSc1nc2ccccc2[nH]1)Nc1ccc(F)cc1
inactive: growth inhibition [1] 3.95% | growth inhibition [2] 11.3% | viability increase [3] 0.83% | viability [4] 97.7% | viability [5] 90.2% | inhibition [6] 0.255% | RAM network inhibition [7] 5.07%

Cc1ccc2c(CC(=O)Nc3nc(C)cs3)coc2c1
inactive: growth inhibition [1] -5.02% | growth inhibition [2] 0.02% | viability increase [3] 0.52% | viability [4] 76.5% | viability [5] 80.4% | inhibition [6] 1.38% | RAM network inhibition [7] 0.88%

O=C(CSc1nnc(Cc2cc(=O)[nH]c(=O)[nH]2)n1-c1ccccc1)N1CCCCC1
inactive: growth inhibition [1] -4.77% | growth inhibition [2] 5.95% | viability increase [3] -2.54% | viability [4] 99.7% | viability [5] 90.4% | inhibition [6] 1.02% | RAM network inhibition [7] -2.08%

Cc1ccc(S(=O)(=O)N2CCN(C(=O)CSc3nnc(C)s3)C2)cc1
inactive: growth inhibition [1] -14.3% | growth inhibition [2] -10.7% | viability increase [3] -1.75% | viability [4] 91.9% | viability [5] 87.3% | inhibition [6] 1.31% | RAM network inhibition [7] -0.22%

CCOc1ccc(NC(=O)CN2C(=O)COc3ccc(Cl)cc32)cc1
inactive: growth inhibition [1] -17% | growth inhibition [2] -12.8% | viability increase [3] 3.8% | viability [4] 97.4% | viability [5] 90.1% | inhibition [6] 2.06% | RAM network inhibition [7] 6.61%
